Test results reported in ChEMBL document CHEMBL4477226, “Reduction Sensitive Lipid Conjugates of Tenofovir: Synthesis, Stability, and Antiviral Activity” (J Med Chem, 2016).
Where a name gives a salt, the structure may show the parent alone.

Assays:
[1] = tested on: Human immunodeficiency virus 1; assay: Antiviral activity against HIV1 infected in human PBMC assessed as inhibition of viral replication by measuring reverse transcriptase activity in cell supernatant preincubated with cells followed by viral infection measured after 7 days by radioactive incorporation polymerization assay; type: functional, organism-based
Summary of the method: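 HIV-infected PBMCs; antiviral activity read as reverse transcriptase in cell supernatants; EC50 is the concentration in μM that inhibits HIV-1 by 50%.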

[2] = tested on: PBMC; assay: (§1) Cytotoxicity against human PBMC assessed as reduction in cell viability by XTT assay; type: cell-based
Summary of the method: (§2)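 CC50 is the concentration in μM that reduces viability of uninfected PBMCs by 50%.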

[3] = Therapeutic index, ratio of CC50 for human PBMC to EC50 for HIV1 infected in human PBMC; type: toxicity; conditions: read-out: Ratio CC50/EC50
Summary of the method: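 TI is the ratio of PBMC CC50 (uninfected cells, 50% viability loss) to EC50 for 50% inhibition of HIV-1, both in μM; HIV-1 activity measured as reverse transcriptase in supernatants of infected PBMCs.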

[4] = tested on: Hepatitis B virus; assay: Antiviral activity against HBV infected in human HepG2.2.15 cells assessed as inhibition of viral DNA in cell supernatant incubated for 3 days in presence of 10% FBS followed by compound treatment in absence of 10% FBS for 3 days by qRT-PCR method; type: functional, organism-based; conditions: HepG2.2.15, 72 h
Summary of the method: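 HBV assay in HepG2.2.15 cells; viral DNA quantified by qPCR after 6 days of incubation.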

[5] = tested on: HepG2 2.2.15; assay: (§3) Cytotoxicity against human HepG2.2.15 cells assessed as reduction in cell viability after 6 days by XTT assay; type: cell-based; conditions: hepg2 2.2.15, 144 h
[6] = Therapeutic index, ratio of CC50 for human HepG2.2.15 cells to EC50 for HBV infected in human HepG2.2.15 cells; type: toxicity, cell-based; conditions: read-out: Ratio CC50/EC50
[7] = as §1; type: cell-based; summary of the method: as §2
[8] = as §3; type: cell-based, HepG2 2.2.15; conditions: HepG2.2.15 cells
[9] = Stability in pH 7.4 phosphate buffered saline assessed as lipid adsorption on glass surface using pyrex glassware measured up to 1440 mins by LC-MS analysis; type: physicochemical; conditions: buffer, pH 7.4, 24 h
[10] = Stability in pH 7.4 phosphate buffered saline assessed as lipid adsorption on glass surface using silanized glassware measured up to 1440 mins by LC-MS analysis; type: physicochemical; conditions: buffer, pH 7.4, 24 h
[11] = Stability in pH 7.4 phosphate buffered saline assessed as lipid adsorption on glass surface using kimax glassware measured up to 1440 mins by LC-MS analysis; type: physicochemical; conditions: buffer, pH 7.4, 24 h
[12] = Therapeutic index, ratio of CC90 for human PBMC to EC90 for HIV1 infected in human PBMC; type: toxicity; conditions: read-out: TI
Summary of the method: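 HIV-1-infected human PBMCs; antiviral effect read as reverse transcriptase activity in culture supernatants. Toxicity measured as loss of viability in uninfected PBMCs. Index calculated as the cytotoxic concentration divided by the effective concentration at the 90% level (CC90/EC90).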

[13] = Half life in human plasma at 2 mg by LC-MS analysis; type: ADME, cell-free
Summary of the method: (§4)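 Compound incubated in human serum, PBS (pH 7.4), DMEM, or carbonate/bicarbonate buffer (pH 9). Aliquots were taken at several time points over 2 h, with a final sample at 24 h, and analysed by LC-MS to follow decomposition. Half-life was derived from loss of parent over time.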

[14] = Half life in pH 7.4 phosphate buffered saline at 2 mg by LC-MS analysis; type: physicochemical; summary of the method: as §4
[15] = Half life in pH 7.4 phosphate buffered saline at 2 mg using kimax glassware by LC-MS analysis; type: physicochemical; summary of the method: as §4
[16] = Half life in pH 9 Sodium carbonate/bicarbonate buffer at 2 mg using kimax glassware by LC-MS analysis; type: physicochemical; summary of the method: as §4
[17] = Half life in DMEM at 2 mg using kimax glassware by LC-MS analysis; type: physicochemical; summary of the method: as §4
[18] = Stability in pH 9 Sodium carbonate/bicarbonate buffer at 2 mg by LC-MS analysis; type: physicochemical; conditions: in vitro; summary of the method: as §4
[19] = Stability in DMEM at 2 mg by LC-MS analysis; type: physicochemical; conditions: in vitro; summary of the method: as §4
[20] = Oral bioavailability in rhesus monkey by HPLC analysis; type: ADME, organism-based, Macaca mulatta; conditions: in vivo
[21] = Oral bioavailability in rat at 30 mg/kg, administered through gastric intubation by HPLC analysis; type: ADME, organism-based; conditions: in vivo
[22] = Oral bioavailability in mouse; type: ADME, organism-based; conditions: in vivo

| Structure (SMILES) | EC50 [1] [µM] | CC50 [2] [µM] | selectivity ratio [3] | EC50 [4] [µM] | selectivity ratio [6] | also measured |
| --- | --- | --- | --- | --- | --- | --- |
| CCCCCCCCCCCCSSCCOP(=O)(O)CO[C@H](C)Cn1cnc2c(N)ncnc21 | 0.003 | 25 | 8300 | 1.67 | > 30 | CC50 [5]: > 50 µM |
| CCCCCCCCCCCCCCCCSSCCOP(=O)(CO[C@H](C)Cn1cnc2c(N)ncnc21)Nc1ccccc1 (some centres undefined) | 0.005 | 34.2 | 7000 | – | – | – |
| CCCCCCCCCCCCCCCCCCSSCCOP(=O)(CO[C@H](C)Cn1cnc2c(N)ncnc21)OCCSSCCCCCCCCCCCCCCCCCC | 0.331 | – | > 76 | > 25 | > 1 | CC50 [7]: > 25 µM; CC50 at 144 h [8]: > 25 µM |
| CCCCCCCCCCCCCCCCSSCCOP(=O)(CO[C@H](C)Cn1cnc2c(N)ncnc21)OCc1ccccc1 (some centres undefined) | 0.018 | 41.1 | 2300 | – | – | – |
| CCCCCCCCCCCCCCCCSSCCOP(=O)(CO[C@H](C)Cn1cnc2c(N)ncnc21)OCCC (some centres undefined) | 0.216 | 10.6 | 49 | – | – | – |
| CCCCCCCCCCSSCCOP(=O)(O)CO[C@H](C)Cn1cnc2c(N)ncnc21 | 0.085 | > 50 | > 590 | > 50 | > 1 | CC50 [5]: > 50 µM |
| CCCCCCCCCCSSCCOP(=O)(CO[C@H](C)Cn1cnc2c(N)ncnc21)OCCSSCCCCCCCCCC | 0.349 | – | > 287 | > 100 | > 1 | CC50 [7]: > 100 µM; CC50 at 144 h [8]: > 100 µM |
| CCCCCCCCCCCCCCCCOCCCOC[C@H]1O[C@@H](n2ccc(=O)[nH]c2=O)[C@H](F)[C@@H]1O | – | – | – | – | – | Stability [9]: Unstable; Stability [10]: Unstable; Stability [11]: Stable |
| C[C@H](Cn1cnc2c(N)ncnc21)OCP(=O)(O)OCCS | – | > 100 | – | 41.9 | – | CC50 [5]: > 100 µM |
| CCCCCCCCCCCCCCCCSSCCOP(=O)(CO[C@H](C)Cn1cnc2c(N)ncnc21)OCC (some centres undefined) | 0.349 | 36.2 | 104 | – | – | – |
| CCCCCCCCCCCCCCCCCCSSCCOP(=O)(O)CO[C@H](C)Cn1cnc2c(N)ncnc21 | 0.0006 | 6.36 | 11000 | 0.505 | > 50 | CC50 [5]: > 50 µM |
| CCCCCCCCCCCCSSCCOP(=O)(CO[C@H](C)Cn1cnc2c(N)ncnc21)OCCSSCCCCCCCCCCCC | 1.18 | – | > 85 | > 100 | > 1 | CC50 [7]: > 100 µM; CC50 at 144 h [8]: > 100 µM |
| CCCCCCCCCCCCCCCCSSCCOP(=O)(O)CO[C@H](C)Cn1cnc2c(N)ncnc21.N | 0.00065 | 14.3 | 22000 | 0.02 | 1200 to 1250 | CC50 [5]: > 25 µM; selectivity ratio [12]: 11000; t1/2 [13]: > 24 h; half-life [14]: < 0.333 h; half-life [15]: < 2 h; half-life [16]: < 2 h; half-life [17]: < 2 h; Stability [18]: Unstable; Stability [19]: Unstable |
| CCCCCCCCCCCCCCCCSSCCOP(=O)(CO[C@H](C)Cn1cnc2c(N)ncnc21)OCCSSCCCCCCCCCCCCCCCC | 6.32 | – | 4 | > 25 | > 1 | CC50 [7]: > 25 µM; CC50 at 144 h [8]: > 25 µM |
| CCCCCCCCCCCCCCCCSSCCOP(=O)(CO[C@H](C)Cn1cnc2c(N)ncnc21)OC (some centres undefined) | 0.026 | 38.2 | 1500 | – | – | – |
| CCCCCCCCCCCCCCCCSSCCOP(=O)(CO[C@H](C)Cn1cnc2c(N)ncnc21)OCCCCCCCC (some centres undefined) | 0.911 | – | > 50 | – | – | CC50 [7]: > 50 µM |
| CCCCCCCCCCCCCCCCSSCCOP(=O)(CO[C@H](C)Cn1cnc2c(N)ncnc21)OCCCC (some centres undefined) | 0.19 | 27.9 | 150 | – | – | – |
| CCCCCCCCCCCCCCSSCCOP(=O)(CO[C@H](C)Cn1cnc2c(N)ncnc21)OCCSSCCCCCCCCCCCCCC | 0.189 | – | > 529 | > 100 | > 1 | CC50 [7]: > 100 µM; CC50 at 144 h [8]: > 100 µM |
| C[C@H](Cn1cnc2c(N)ncnc21)OCP(=O)(O)OCCSSCCO | 1.61 | > 100 | > 62.1 | 11.6 | > 8.6 | CC50 [5]: > 100 µM; t1/2 [13]: < 0.567 h; half-life [14]: 3.5 h |
| CCCCCCCCCCCCCCSSCCOP(=O)(O)CO[C@H](C)Cn1cnc2c(N)ncnc21.N | 0.0005 | 14 | 28000 to 30000 | 0.444 | > 56 | CC50 [5]: > 25 µM; selectivity ratio [12]: 11000; t1/2 [13]: > 24 h; half-life [15]: < 2 h; half-life [16]: < 2 h; half-life [17]: < 2 h; Stability [18]: Unstable; Stability [19]: Unstable |
| CCCCCCCCCCCCCCCCSSCCOP(=O)(CO[C@H](C)Cn1cnc2c(N)ncnc21)OCC(C)(C)C (mixture of isomers) | 0.14 | > 100 | > 700 | – | – | – |
| Nc1ncnc2c1ncn2CCOCP(=O)(O)O [ADEFOVIR] | – | – | – | – | – | bioavailability [20]: < 1%; bioavailability [21]: 8 to 11% |
| C[C@H](Cn1cnc2c(N)ncnc21)OCP(=O)(O)O [TENOFOVIR ANHYDROUS] | 0.319 | > 100 | > 300 | – | – | bioavailability [22]: 2% |
| CC(C)OC(=O)OCOP(=O)(CO[C@H](C)Cn1cnc2c(N)ncnc21)OCOC(=O)OC(C)C [TENOFOVIR DISOPROXIL FUMARATE] | 0.0046 | 43.7 | 9500 | 0.34 | 86 to 190 | CC50 at 144 h [8]: 29.2 to 64.5 µM; selectivity ratio [12]: 1300 |
| CCCCCCCCCCCCCCCCOCCCOP(=O)(O)CO[C@H](C)Cn1cnc2c(N)ncnc21 [TENOFOVIR EXALIDEX] | 0.02 | > 100 | > 5000 | – | – | – |
